Assay results: ChEMBL document CHEMBL1765049, “Inhibitory properties of 2-substituent-1H-benzimidazole-4-carboxamide derivatives against enteroviruses” (Bioorg Med Chem, 2011); call rule not given here

Assays:
[1] = Selectivity index, ratio of TC50 for african green monkey Vero cells to IC50 for Coxsackievirus A16; format: toxicity, cell-based; details: read-out: Selectivity Index
How it was run: (§1)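 Selectivity index is calculated as TC50 in Vero cells divided by the antiviral IC50 against the named enterovirus. Both values come from the same Vero cytopathic-effect assay, with compounds dissolved in DMSO and diluted in medium.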

[2] = Selectivity index, ratio of TC50 for african green monkey Vero cells to IC50 for Coxsackievirus B3; format: toxicity, cell-based; details: read-out: Selectivity Index; how it was run: as §1
Coxsackievirus A16 = test: Antiviral activity against Coxsackievirus A16 infected in african green monkey Vero cells assessed as inhibition of viral growth after 24 hrs by Reed-Muench method; format: functional, cell-based
How it was run: (§2)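 Vero cells were seeded and after 24 h exposed to virus for 2 h. Compounds were then added after being dissolved in DMSO and diluted in culture medium. Cell-control and virus-control wells were run alongside. Cytopathic effect was scored once the virus wells exceeded grade 4. The 50% inhibitory concentration of virus growth was calculated by the Reed–Muench method.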

[3] = (§3) Cytotoxicity against african green monkey Vero cells; format: cell-based; details: chlorocebus sabaeus, Vero cells; read-out: TC50 (the source's name)
How it was run: (§4)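 TC50 is the compound concentration killing 50% of Vero cells (inhibiting cell growth by 50%). Compounds were dissolved in DMSO and diluted in medium, then added to seeded Vero cells. Cell wells were examined when cytopathic effect in virus-infected control wells exceeded grade 4.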

Coxsackievirus B3 = test: Antiviral activity against Coxsackievirus B3 infected in african green monkey Vero cells assessed as inhibition of viral growth after 24 hrs by Reed-Muench method; format: functional, organism-based; details: Enterovirus B; how it was run: as §2
Enterovirus A71 [4] = test: Antiviral activity against Human enterovirus 71 infected in african green monkey Vero cells assessed as inhibition of viral growth after 48 hrs by Reed-Muench method; format: functional, organism-based; details: Enterovirus A; how it was run: as §2
[5] = Selectivity index, ratio of TC50 for african green monkey Vero cells to IC50 for Human enterovirus 71; format: toxicity, cell-based; details: read-out: Selectivity Index; how it was run: as §1
[6] = Selectivity index, ratio of TC50 for african green monkey Vero cells to IC50 for Coxsackievirus B6; format: toxicity, cell-based; details: read-out: Selectivity Index; how it was run: as §1
Coxsackievirus B6 = test: Antiviral activity against Coxsackievirus B6 infected in african green monkey Vero cells assessed as inhibition of viral growth after 24 hrs by Reed-Muench method; format: functional, organism-based; details: Enterovirus B; how it was run: as §2
Enterovirus A71 [7] = test: Antiviral activity against Human enterovirus 71 infected in african green monkey Vero cells assessed as inhibition of viral growth after 24 hrs by Reed-Muench method; format: functional, organism-based; details: Enterovirus A; how it was run: as §2
Vero = test: as §3; format: cell-based; details: chlorocebus sabaeus, vero; how it was run: as §4
[8] = Enterovirus A, Vero, 24 h, read-out: IC50

SMILES	selectivity ratio [1]	selectivity ratio [2]	IC50 (Coxsackievirus A16; [8]) [µM]	CC50 [3] [µM]	IC50 (Coxsackievirus B3) [µM]	IC50 (Enterovirus A71 [4]) [µM]	selectivity ratio [5]	selectivity ratio [6]	IC50 (Coxsackievirus B6) [µM]	IC50 (Enterovirus A71 [7]) [µM]	IC50 (Coxsackievirus A16; vero)	TC50 (Vero)
COc1ccc(-c2nc3c(C(=O)Nc4ccccc4F)cccc3[nH]2)cc1OC	7	7	3.5	24.5	3.5							
O=C(N[C@H](CO)[C@H](O)c1ccc([N+](=O)[O-])cc1)c1cccc2[nH]c(-c3ccccn3)nc12		328		1330	4.06	4.06	328					
Cc1csc(NC(=O)c2cccc3[nH]c(-c4ccccn4)nc23)n1		10		17.7	1.76							
O=C(N[C@H](CO)[C@H](O)c1ccc([N+](=O)[O-])cc1)c1cccc2[nH]c(-c3cccnc3)nc12		5.2		148	28.6							
Cc1csc(NC(=O)c2cccc3[nH]c(-c4cccnc4)nc23)n1		6.8		111	16.2							
O=C(N[C@H](CO)[C@H](O)c1ccc([N+](=O)[O-])cc1)c1cccc2[nH]c(-c3ccncc3)nc12		4.1		123	30.2							
Cc1csc(NC(=O)c2cccc3[nH]c(-c4ccncc4)nc23)n1		5.2		111	21.3							
O=C(Nc1ccccc1F)c1cccc2[nH]c(-c3ccco3)nc12		7.5		25	3.3							
O=C(N[C@H](CO)[C@H](O)c1ccc([N+](=O)[O-])cc1)c1cccc2[nH]c(-c3ccco3)nc12		4		152	37.7							
C[C@@H](NC(=O)c1cccc2[nH]c(-c3ccco3)nc12)[C@H](O)c1ccc(Cl)cc1		12.1		162	13.4							
O=C(Nc1ccccc1F)c1cccc2[nH]c(-c3ccc([N+](=O)[O-])o3)nc12		3		75.9	25.3							
O=C(N[C@H](CO)[C@H](O)c1ccc([N+](=O)[O-])cc1)c1cccc2[nH]c(-c3ccc([N+](=O)[O-])o3)nc12		3		68.7	22.9							
C[C@@H](NC(=O)c1cccc2[nH]c(-c3ccc([N+](=O)[O-])o3)nc12)[C@H](O)c1ccc(Cl)cc1		3		48.6	16.2							
COc1ccc(-c2nc3c(C(=O)NCCCO)cccc3[nH]2)cc1OC	2.1	2.7	20.9	46	17.2		2.7	3.6	12.1	20.9		
CCC(CC)NC(=O)c1cccc2[nH]c(-c3ccc(OC)c(OC)c3)nc12	3	3	0.736	2.23	0.7		3	3	0.736	0.736		
COc1ccc(-c2nc3c(C(=O)Nc4cnc(Cl)cn4)cccc3[nH]2)cc1OC	4.3	4.3	18.1	78.3	18.4		4.3	4.3	18.1	18.1		
COc1ccc(-c2nc3c(C(=O)Nc4ccccc4F)cccc3[nH]2)c(OC)c1OC	3	3.9	16.9	37.8	9.8							
COc1ccc(-c2nc3c(C(=O)N[C@H](CO)[C@H](O)c4ccc([N+](=O)[O-])cc4)cccc3[nH]2)c(OC)c1OC	2.1	2	4.73	9.85	4.73		2.7	2.1	4.73	3.68		
COc1ccc(-c2nc3c(C(=O)NCCCO)cccc3[nH]2)c(OC)c1OC	2.1	2.1	19.2	40	19.5		2.7	2.7	19.2	14.9		
CCC(CC)NC(=O)c1cccc2[nH]c(-c3ccc(OC)c(OC)c3OC)nc12	1.7	1.7	18.7	32.3	18.7		1.73	1.7	18.7	18.7		
COc1ccc(-c2nc3c(C(=O)Nc4cnc(Cl)cn4)cccc3[nH]2)c(OC)c1OC	3.9	3.8	16.9	65.2	17.4		3.9	3.9	16.9	16.9		

SMILES	selectivity ratio [1]	selectivity ratio [2]	IC50 (Coxsackievirus A16; [8]) [µM]	CC50 [3] [µM]	IC50 (Coxsackievirus B3) [µM]	IC50 (Enterovirus A71 [4]) [µM]	selectivity ratio [5]	selectivity ratio [6]	IC50 (Coxsackievirus B6) [µM]	IC50 (Enterovirus A71 [7]) [µM]	IC50 (Coxsackievirus A16; vero)	TC50 (Vero)
COc1ccc(-c2nc3c(C(=O)Nc4nc5ccccc5[nH]4)cccc3[nH]2)c(OC)c1OC	1.7	1.7	16.7	29	16.9		1.7	1.7	16.7	16.7		
COc1ccc(-c2nc3c(C(=O)N[C@H](CO)[C@H](O)c4ccc([N+](=O)[O-])cc4)cccc3[nH]2)cc1OC	1.7		8.37	14.5								
COc1ccc(-c2nc3c(C(=O)Nc4c[nH]cn4)cccc3[nH]2)cc1OC	3		102	306								
COc1ccc(-c2nc3c(C(=O)Nc4ncc[nH]4)cccc3[nH]2)cc1OC											Not Active	Not Active
COc1ccc(-c2nc3c(C(=O)Nc4nc(C#N)c(C#N)[nH]4)cccc3[nH]2)cc1OC	4.3		9.98	43.1								
COc1ccc(-c2nc3c(C(=O)Nc4cnccn4)cccc3[nH]2)cc1OC	3		32.9	98.8								
COc1ccc(-c2nc3c(C(=O)Nc4nc5ccccc5[nH]4)cccc3[nH]2)cc1OC	5.2		9.98	51.8								
COc1ccc(-c2nc3c(C(=O)Nc4ncccc4O)cccc3[nH]2)cc1OC	5.2		31.7	164								
O=C(Nc1ccccc1F)c1cccc2[nH]c(-c3ccncc3)nc12		3		111	37.2							
O=C(Nc1ccccc1)c1cccc2[nH]c(-c3cccnc3)nc12		9.2		34.2	3.72							
NC(=O)c1cccc2[nH]c(-c3cccnc3)nc12		3		77.7	26							
O=C(Nc1ccccc1)c1cccc2[nH]c(-c3ccccn3)nc12		38.9		17.9	0.459							
O=C(NCCO)c1cccc2[nH]c(-c3ccncc3)nc12				498								
O=C(Nc1ccccc1F)c1cccc2[nH]c(-c3cccnc3)nc12		3.2		54.7	9.73							
O=C(NCCO)c1cccc2[nH]c(-c3cccnc3)nc12		7.5		682	90.7							
NC(=O)c1cccc2[nH]c(-c3ccccn3)nc12		7.3		224	30.6							
O=C(Nc1ccccc1)c1cccc2[nH]c(-c3ccncc3)nc12		4		49.8	12.3							
O=C(NCCO)c1cccc2[nH]c(-c3ccccn3)nc12		4.3		568	131							
O=C(Nc1ccccc1F)c1cccc2[nH]c(-c3ccccn3)nc12		28.4		54.7	1.63							
NC(=O)c1ncn([C@@H]2O[C@H](CO)[C@@H](O)[C@H]2O)n1 [RIBAVIRIN]			4090	8190	1690				910	2340		
